How the values were obtained:
Liver [1] = experiment: Metabolic stability in human liver microsomes assessed as compound remaining at 4 uM measured after 30 mins in presence of NADPH by LC-MS/MS analysis; assay type: ADME, microsome; settings: 0.5 h
Procedure, shortened: (§1)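 Human, mouse or rat liver microsomes were incubated with compound at 4 μM final for 30 min at 37 °C (n = 1). Percent of parent remaining was quantified by LC-MS/MS.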

Liver [2] = experiment: Metabolic stability in rat liver microsomes assessed as compound remaining at 4 uM measured after 30 mins in presence of NADPH by LC-MS/MS analysis; assay type: ADME, microsome; settings: 0.5 h; procedure, shortened: as §1
[3] = Drug uptake in Sprague-Dawley rat brain at 10 mg/kg, po measured after 60 mins by LC-MS/MS analysis; assay type: ADME, organism-based; settings: read-out: Drug uptake
Procedure, shortened: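 Sprague-Dawley rats (n = 3 per time point) were given 10 mg/kg p.o. Total plasma concentrations were taken at 15, 30, 60 and 120 min. Brain levels of the dosed ligand and of the carboxylic acid metabolite were taken at 60 or 120 min.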

Mus musculus = experiment: Toxicity in Swiss mouse assessed as change in motor coordination by measuring number of falls from the rotating rod at 10 mg/kg, ip administered 30 mins prior to testing measured for 2 mins by rotarod test relative to control; assay type: organism-based; settings: in vivo
Procedure, shortened: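 The same mice used for marble burying were placed on a rotarod at 4 r.p.m. for 2 min. No fall was scored success, one fall partial, and two falls failure.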

[4] = target: T1, GABA-A receptor; alpha-2/beta-3/gamma-2 (Homo sapiens) (UniProt P18507+P28472+P47869); experiment: Modulation of recombinant GABA alpha2beta3gamma2 receptor (unknown origin) expressed in Xenopus laevis oocytes assessed as change in GABA-induced EC(3 to 6) current at 100 nM by two-electrode voltage clamp assay; assay type: cell-based
Procedure, shortened: (§2)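 Xenopus laevis oocytes expressing α1, α2, α3 or α5 β3γ2 GABAARs were recorded by two-electrode voltage clamp. Modulation of the GABA EC3-6 current (taken as 100%) was tested at 100 nM, 1 μM and 10 μM in the same cells. Values are mean ± SEM, n = 3–4.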

[5] = target: T2, GABA-A receptor; alpha-3/beta-3/gamma-2 (Homo sapiens) (UniProt P18507+P28472+P34903); experiment: Modulation of recombinant GABA alpha3beta3gamma2 receptor (unknown origin) expressed in Xenopus laevis oocytes assessed as change in GABA-induced EC(3 to 6) current at 100 nM by two-electrode voltage clamp assay; assay type: cell-based; procedure, shortened: as §2
[6] = target: T2, GABA-A receptor; alpha-3/beta-3/gamma-2 (Homo sapiens); experiment: Modulation of recombinant GABA alpha3beta3gamma2 receptor (unknown origin) expressed in Xenopus laevis oocytes assessed as change in GABA-induced EC(3 to 6) current at 1 uM by two-electrode voltage clamp assay; assay type: cell-based; procedure, shortened: as §2
[7] = target: T3, GABA-A receptor; alpha-5/beta-3/gamma-2 (Homo sapiens) (UniProt P18507+P28472+P31644); experiment: Modulation of recombinant GABA alpha5beta3gamma2 receptor (unknown origin) expressed in Xenopus laevis oocytes assessed as change in GABA-induced EC(3 to 6) current at 1 uM by two-electrode voltage clamp assay; assay type: cell-based; procedure, shortened: as §2
[8] = target: GABA-A receptor; alpha-1/beta-3/gamma-2 (Homo sapiens) (UniProt P14867+P18507+P28472); experiment: Modulation of recombinant GABA alpha1beta3gamma2 receptor (unknown origin) expressed in Xenopus laevis oocytes assessed as change in GABA-induced EC(3 to 6) current at 10 uM by two-electrode voltage clamp assay; assay type: cell-based; procedure, shortened: as §2
[9] = target: T2, GABA-A receptor; alpha-3/beta-3/gamma-2 (Homo sapiens); experiment: Modulation of recombinant GABA alpha3beta3gamma2 receptor (unknown origin) expressed in Xenopus laevis oocytes assessed as change in GABA-induced EC(3 to 6) current at 10 uM by two-electrode voltage clamp assay; assay type: cell-based; procedure, shortened: as §2
[10] = Half life in femoral artery/vein cannulated Sprague-Dawley rat at 1 mg/kg, iv administered […] as single dose by LC-MS/MS analysis; assay type: ADME, organism-based; settings: in vivo
Procedure, shortened: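 Male Sprague-Dawley rats (n = 3 per time point) were dosed 1 mg/kg i.v. or 10 mg/kg i.p. Plasma concentrations were measured at set time points. Clearance, Vdss and T½ came from the i.v. arm, and AUC, Cmax and Tmax from the i.p. arm.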

Brain = experiment: Fraction unbound in rat brain by equilibrium dialysis method; assay type: ADME, tissue-based
Procedure, shortened: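 Fraction unbound was determined in vitro by equilibrium dialysis with rat plasma protein and rat brain.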

Rattus norvegicus [11] = experiment: Anxiolytic like activity in water-deprived Sprague-Dawley rat assessed as increase in water drinking time during punished period at 20 mg/kg, po administered 30 mins prior to testing by Vogel conflict test relative to control; assay type: functional
Procedure, shortened: (§3)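 Water-deprived male Sprague-Dawley rats (n = 6–8) drank during unpunished and punished periods, with licking suppressed by mild shock in punished periods. Compounds were given 30 min before testing. Analysis was ANOVA with Dunnett's test.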

Rattus norvegicus [12] = experiment: Anxiolytic like activity in water-deprived Sprague-Dawley rat assessed as increase in water drinking time during punished period at 10 mg/kg, po administered 30 mins prior to testing by Vogel conflict test relative to control; assay type: functional; procedure, shortened: as §3
[13] = target: T1, GABA-A receptor; alpha-2/beta-3/gamma-2 (Homo sapiens); experiment: Modulation of recombinant GABA alpha2beta3gamma2 receptor (unknown origin) expressed in Xenopus laevis oocytes assessed as change in GABA-induced EC(3 to 6) current by two-electrode voltage clamp assay; assay type: cell-based; procedure, shortened: as §2
[14] = target: T2, GABA-A receptor; alpha-3/beta-3/gamma-2 (Homo sapiens); experiment: Modulation of recombinant GABA alpha3beta3gamma2 receptor (unknown origin) expressed in Xenopus laevis oocytes assessed as change in GABA-induced EC(3 to 6) current by two-electrode voltage clamp assay; assay type: cell-based; procedure, shortened: as §2
[15] = target: T3, GABA-A receptor; alpha-5/beta-3/gamma-2 (Homo sapiens); experiment: Modulation of recombinant GABA alpha5beta3gamma2 receptor (unknown origin) expressed in Xenopus laevis oocytes assessed as change in GABA-induced EC(3 to 6) current by two-electrode voltage clamp assay; assay type: cell-based; procedure, shortened: as §2

Q: Which Stability (Liver [1]) does the source give for `C#Cc1ccc2c(c1)C(c1ccccn1)=NCc1c(-c3cnco3)ncn1-2` here?
A: 91%

Q: And the Stability (Liver [2])?
A: 90%

Q: What about the concentration at 1 h [3] of the same compound?
A: 3.64 µM

Q: What about the Activity (Mus musculus) of the same compound?
A: Toxic

Q: What about the Activity [4] of the same compound?
A: 100%

Q: And the Activity [5]?
A: 109%

Q: What about the Activity [6] of the same compound?
A: 188%

Q: And the Activity [7]?
A: 158%

Q: And the Activity [8]?
A: 232%

Q: What about the Activity [9] of the same compound?
A: 332%

Q: And the half-life [10]?
A: 1.4 h

Q: And the Fu (Brain)?
A: 17.7%

Q: And the Activity (Rattus norvegicus [11])?
A: 330%

Q: What about the Activity (Rattus norvegicus [12]) of the same compound?
A: 240%

Q: What about the Activity [13] of the same compound?
A: Dose-dependent effect

Q: What about the Activity [14] of the same compound?
A: Dose-dependent effect

Q: And the Activity [15]?
A: Dose-dependent effect

From ChEMBL document CHEMBL4041524, “Synthesis and Characterization of a Novel γ-Aminobutyric Acid Type A (GABAA) Receptor Ligand That Combines Outstanding Metabolic Stability, Pharmacokinetics, and Anxiolytic Efficacy” (J Med Chem, 2016)
